ChEMBL document CHEMBL3351257, “Total syntheses of parthenolide and its analogues with macrocyclic stereocontrol” (J Med Chem, 2014)

Assays:
Format in all cases: functional, cell-based
MCF7 = assay: Cytotoxicity against human MCF7 cells assessed as cell viability after 72 hrs by CCK cell proliferation assay; conditions: MCF7, 72 h
How it was run: (§1)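 Cells plated at 3,000–5,000 per well; dosing began 24 h after plating, using a rising concentration series. After 72 h, cell counting kit reagent added and incubation continued 1–4 h. Viable cells read as OD at 450 nm. Inhibition rate = (1 − OD treated/OD control) × 100%. Wells in triplicate, each compound tested three times; IC50 is the mean of three independent experiments.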

C6 = assay: Cytotoxicity against rat C6 cells assessed as cell viability after 72 hrs by CCK cell proliferation assay; conditions: C6, 72 h; how it was run: as §1
[1] = Cytotoxicity against human SUM159 cells assessed as cell viability after 72 hrs by CCK cell proliferation assay; conditions: SUM-159-PT; how it was run: as §1
[2] = Cytotoxicity against human HL60 cells assessed as cell viability after 72 hrs by CCK cell proliferation assay; conditions: HL-60, 72 h; how it was run: as §1

Structure (SMILES)	IC50 (MCF7) [µM]	IC50 (C6) [µM]	IC50 [1] [µM]	IC50 [2] [µM]
C=C1C(=O)O[C@H]2[C@@H]1CC/C(C)=C/CC[C@@]1(C)O[C@@H]21	17.6	24	12.3	2.9
C=C1C(=O)O[C@H]2[C@@H]1CC/C(C)=C\CC[C@@]1(C)O[C@@H]21	13	41.8	3.5	4.2
C=C1C(=O)O[C@@H]2C3O[C@]3(C)CC/C=C(\C)CC[C@@H]12 (stereo partly specified)	6.9	6.6	10.3	2.5
C=C1C(=O)O[C@H]2[C@H]1CC/C(C)=C\CC[C@@]1(C)O[C@@H]21	5.9	3.9	7.7	1.2
